Results reported in ChEMBL document CHEMBL4177758, “Rational Drug Design of Topically Administered Caspase 1 Inhibitors for the Treatment of Inflammatory Acne” (J Med Chem, 2018).
In brackets after ≈: the same amount, converted by molar mass. Activity calls are given as the source filed them. The rule behind the calls is not given here.

What was measured:
[1] = target: T1, Caspase-1 (Homo sapiens, UniProt P29466); assay: Inhibition of human recombinant caspase-1 using AC-WEHD-AMC as substrate at Km after 20 mins by fluorescence assay
T1 sequence (P29466 whole entry): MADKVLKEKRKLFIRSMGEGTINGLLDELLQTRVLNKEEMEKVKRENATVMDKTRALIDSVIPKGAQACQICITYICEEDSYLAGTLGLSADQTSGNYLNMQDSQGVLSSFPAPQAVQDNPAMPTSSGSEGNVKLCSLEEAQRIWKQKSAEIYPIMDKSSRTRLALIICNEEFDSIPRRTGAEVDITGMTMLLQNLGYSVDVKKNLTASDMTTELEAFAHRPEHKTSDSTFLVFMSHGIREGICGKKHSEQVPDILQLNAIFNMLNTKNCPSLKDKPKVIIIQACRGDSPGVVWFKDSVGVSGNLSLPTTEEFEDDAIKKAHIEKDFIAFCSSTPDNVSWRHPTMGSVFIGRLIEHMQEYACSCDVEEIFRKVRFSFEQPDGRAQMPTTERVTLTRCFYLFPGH

[2] = target: T1, Caspase-1; assay: Inhibition of human recombinant caspase-1 using AC-WEHD-AMC as substrate at 20 times Km after 20 mins by fluorescence assay
Outline: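 Human recombinant caspase-1 in pH 7.4 HEPES buffer (100 mM NaCl, 0.1% CHAPS, 1 mM EDTA, 10% glycerol, 10 mM DTT) with Ac-WEHD-AMC at 200 μM final. Compounds tested at 10 000–0.04 nM in 1% DMSO. Enzyme level is set to convert under 20% of substrate in 20 min at room temperature. Free AMC read at ex 340/em 450 nm; IC50 from a four-parameter logistic fit.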

[3] = target: T2, Caspase-1 (Homo sapiens) (UniProt P29466); assay: Reversible inhibition of human recombinant caspase-1 using AC-WEHD-AMC as substrate at 10 times IC50 preincubated for 1 hr followed by 100 fold dilution with substrate measured for 2 hrs by fluorescence assay
T2 sequence (whole entry): T1 sequence (P29466 whole entry)
Outline: (§1)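 Jump dilution using the caspase-1 assay reagents. A 100X enzyme solution is preincubated 1 h with inhibitor at its IC90 (1% DMSO), then diluted 100-fold into Ac-WEHD-AMC at Km. AMC formation is recorded continuously for 2 h. The progress-curve slope is normalized to the DMSO control: about 90% indicates reversible, about 10% pseudo-irreversible.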

[4] = Lipophilicity, log D of the compound at pH 6.5 by chromatographic method; format: physicochemical; conditions: buffer
Outline: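 Chromatographic lipophilicity at pH 6.5, converted to ChromLogD = CHI × 0.0857 − 2.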

[5] = Solubility of the compound in PG/EtOH solution; format: physicochemical
[6] = Aqueous solubility of the compound in pH 7.4 buffered water after 24 hrs; format: physicochemical
Outline: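 Semi-thermodynamic protocol: a mixture made from a 10 mM DMSO stock is diluted into pH 7.4 buffered water and stirred 24 h before the concentration is measured.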

[7] = target: T1, Caspase-1; assay: Inhibition of caspase-1 in human THP1 cells assessed as decrease in LPS-induced IL-1beta secretion after overnight incubation by sandwich immunoassay; format: cell-based
[8] = Chemical stability in 96% ethanol assessed as parent compound recovery at 23 degC after 3 months; format: physicochemical; conditions: read-out: Drug recovery
Outline: (§2)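 Compounds bearing the aspartyl aldehyde warhead are held in 96% ethanol at 23 °C and assayed as percent of parent compound recovered. Readings taken after 4 weeks are projected to 12 weeks with best-fit kinetic-order equations. Tautomers and potential stereoisomers are counted as parent.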

[9] = Intrinsic clearance in NHEK cells assessed per 10^6 cells; format: ADME, cell-based; conditions: human
[10] = Intrinsic clearance in human epidermal keratinocyte S9 fraction assessed per mg of protein; format: ADME
[11] = target: T2, Caspase-1 (Homo sapiens); assay: Pseudoirreversible inhibition of human recombinant caspase-1 using AC-WEHD-AMC as substrate at 10 times IC50 preincubated for 1 hr followed by 100 fold dilution with substrate measured for 2 hrs by fluorescence assay; outline: as §1
[12] = Phototoxicity in NHEK assessed as decrease in cell viability after 24 hrs in presence of UV light by neutral red uptake assay; conditions: human
Outline: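 Keratinocyte neutral red uptake assay adapted from the OECD 432 3T3 NRU test. Cells are irradiated with a simulated daily UV dose of 6 J/cm², and viability is read after 24 h exposure to compound.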

[13] = Chemical stability in 96% ethanol assessed as parent compound recovery at 23 degC after 84 days; format: physicochemical; conditions: read-out: Drug recovery; outline: as §2

Structure (SMILES)	IC50 ([1]; read-out: pIC50 (converted))	IC50 [2]	chromatographic logD [4]	solubility at 24 h [6]	IC50 [7]	other results
CC(C)N(NC(=O)c1nccc2ccccc12)C(=O)[C@@H]1CCCC[C@H]1C(=O)N[C@H]1CC(=O)OC1O (some centres undefined)						reversible inhibition call (jump dilution) [3]: Active
CC(C)n1cc(NC(=O)c2ccc(Nc3cnc4ccccc4n3)cc2)c(=O)n(C(C)C(=O)N[C@H]2CC(=O)OC2O)c1=O (some centres undefined)			2.4	86 µM (≈ 50.5 µg/mL)	50 nM	IC50 ([1]; read-out: IC50): 5.6 nM; solubility [5]: 11000 µM (≈ 6460 µg/mL)
CC(C)N(NC(=O)c1ccc2ccccc2c1)C(=O)[C@@H]1CCCC[C@H]1C(=O)N[C@H]1CC(=O)OC1O (some centres undefined)						reversible inhibition call (jump dilution) [3]: Active
O=C1C[C@H](NC(=O)[C@@H]2C[C@@H]3CN2C(=O)[C@@H](NC(=O)c2ccc4ccccc4c2)CCCCO3)C(O)O1 (some centres undefined)	5010 nM	> 10000 nM				
CC(C)n1cc(NC(=O)c2ccc(Nc3ccc4ccccc4c3)cc2)c(=O)n(C2(C(=O)N[C@H]3CC(=O)OC3O)CC2)c1=O (some centres undefined)			3.5	66 µM (≈ 39.4 µg/mL)	23 nM	solubility [5]: 31000 µM (≈ 18500 µg/mL); remaining at 2191.5 h [8]: 99%; CL [10]: < 0.82 uL/min/mg protein; CL [9]: 2.1 uL/min/10^6 cells
C[C@@H](C(=O)N[C@H]1CC(=O)OC1O)N1C(=O)C[C@H](NC(=O)c2ccc3ccccc3c2)C1=O (some centres undefined)						pseudo-irreversible inhibition (qualitative call) [11]: Active
O=C1C[C@H](NC(=O)[C@@H]2CC[C@@H]3CCCC[C@H](NC(=O)c4nccc5ccccc45)C(=O)N32)C(O)O1 (some centres undefined)						pseudo-irreversible inhibition (qualitative call) [11]: Active
CC(C)N(NC(=O)c1cccc(Oc2ccccc2)c1)C(=O)[C@@H]1CCCC[C@H]1C(=O)N[C@H]1CC(=O)OC1O (some centres undefined)						reversible inhibition call (jump dilution) [3]: Active
CC(C(=O)N[C@H]1CC(=O)OC1O)n1c(=O)c(NC(=O)c2ccc3ccccc3c2)cn(C)c1=O (some centres undefined)	501 nM	7940 nM				reversible inhibition call (jump dilution) [3]: Active
CC(C)n1cc(NC(=O)c2ccc(Nc3ccc4ccccc4c3)cc2)c(=O)n(CC(=O)N[C@H]2CC(=O)OC2O)c1=O (some centres undefined)			3.2	52 µM (≈ 29.7 µg/mL)	140 nM	IC50 ([1]; read-out: IC50): 21 nM; solubility [5]: 36000 µM (≈ 20600 µg/mL); remaining at 2191.5 h [8]: 82%; CL [10]: < 0.82 uL/min/mg protein; Activity [12]: Toxic
C[C@@H](C(=O)N[C@H]1CC(=O)O[C@@H]1O)N1C(=O)CCC(NC(=O)c2ccc3ccccc3c2)C1=O (some centres undefined)						pseudo-irreversible inhibition (qualitative call) [11]: Active
CC(C)N(NC(=O)c1ccc2ccccc2c1)C(=O)C1CCCC[C@H]1C(=O)N[C@H]1CC(=O)OC1O (some centres undefined)	251 to 10000 nM	1580 to 10000 nM				
C[C@@H](C(=O)N[C@H]1CC(=O)OC1O)N1C(=O)NC(NC(=O)c2ccc3ccccc3c2)C1=O (some centres undefined)	1000 to 10000 nM	1260 to 10000 nM				
CCC(C(=O)N[C@H]1CC(=O)OC1O)n1c(=O)c(NC(=O)c2ccc(Nc3ccc4ccccc4c3)cc2C)cn(C(C)C)c1=O (some centres undefined)			4		76 nM	remaining at 2191.5 h [8]: 72%
CC(C)N(NC(=O)c1ccc2ccccc2c1)C(=O)C1CNC[C@H]1C(=O)N[C@H]1CC(=O)OC1O (some centres undefined)	251 to 10000 nM	1580 to 10000 nM				
Cc1cnc(Nc2ccc(C(=O)Nc3cn(C)c(=O)n(C(C)C(=O)N[C@H]4CC(=O)OC4O)c3=O)cc2)cn1 (some centres undefined)	39.8 nM					
C[C@@H](C(=O)N[C@H]1CC(=O)OC1O)N1C(=O)CC(NC(=O)c2ccc3ccccc3c2)C1=O (some centres undefined)	1000 to 10000 nM	1260 to 10000 nM				
CC(C)[C@H](NC(=O)[C@H](Cc1ccc(O)cc1)NC(=O)OCc1ccccc1)C(=O)N[C@@H](C)C(=O)N[C@@H](CC(=O)O)C(=O)CF						pseudo-irreversible inhibition (qualitative call) [11]: Active

More lines, main results first:

IC50 ([1]; read-out: pIC50 (converted))	IC50 [2]	chromatographic logD [4]	solubility at 24 h [6]	IC50 [7]	Structure (SMILES)	other results
1260 nM	> 10000 nM				CC(C)[C@H](NC(=O)c1ccc2ccccc2c1)c1ccc(C(=O)N[C@H]2CC(=O)OC2O)cn1 (some centres undefined)	
251 to 10000 nM	1580 to 10000 nM				CC(C)N(NC(=O)c1ccc2ccccc2c1)C(=O)C1CCC[C@H]1C(=O)N[C@H]1CC(=O)OC1O (some centres undefined)	
1000 to 10000 nM	1260 to 10000 nM				C[C@@H](C(=O)N[C@H]1CC(=O)OC1O)N1C(=O)CCC(NC(=O)c2ccc3ccccc3c2)C1=O (some centres undefined)	
	31.6 nM	1.9	96 µM (≈ 53.7 µg/mL)	48 nM	CC(C(=O)N[C@H]1CC(=O)OC1O)n1c(=O)c(NC(=O)c2ccc(Nc3cnc4ccccc4n3)cc2)cn(C)c1=O (some centres undefined)	IC50 ([1]; read-out: IC50): 5.6 nM; solubility [5]: 890 µM (≈ 498 µg/mL)
		3.5	72 µM (≈ 42.2 µg/mL)	66 nM	Cc1cc(Nc2ccc3ccccc3c2)ccc1C(=O)Nc1cn(C(C)C)c(=O)n(CC(=O)N[C@H]2CC(=O)OC2O)c1=O (some centres undefined)	solubility [5]: 51000 µM (≈ 29900 µg/mL); remaining at 2191.5 h [8]: 85%; CL [9]: 3.9 uL/min/10^6 cells
		3.8	42 µM (≈ 26.4 µg/mL)	210 nM	CCC(C(=O)N[C@H]1CC(=O)OC(O)C1)n1c(=O)c(NC(=O)c2ccc(Nc3ccc4ccccc4c3)cc2C)cn(C(C)C)c1=O (some centres undefined)	remaining at 2191.5 h [8]: 84%; CL [10]: 2.9 uL/min/mg protein; CL [9]: 13 uL/min/10^6 cells
		2.4	87 µM (≈ 52.2 µg/mL)	27 nM	CC(C)n1cc(NC(=O)c2ccc(Nc3cnc4ccccc4n3)cc2)c(=O)n(C2(C(=O)N[C@H]3CC(=O)OC3O)CC2)c1=O (some centres undefined)	IC50 ([1]; read-out: IC50): 4.7 nM; solubility [5]: 25000 µM (≈ 15000 µg/mL)
		2.3	8.3 µM (≈ 4.76 µg/mL)	53 nM	CC(C)n1cc(NC(=O)c2ccc(Nc3cnc4ccccc4n3)cc2)c(=O)n(CC(=O)N[C@H]2CC(=O)OC2O)c1=O (some centres undefined)	IC50 ([1]; read-out: IC50): 3 nM; solubility [5]: 5200 µM (≈ 2980 µg/mL)
		3.4	63 µM (≈ 39.4 µg/mL)	360 nM	Cc1cc(Nc2ccc3ccccc3c2)ccc1C(=O)Nc1cn(C(C)C)c(=O)n(C2(C(=O)N[C@H]3CC(=O)OC(O)C3)CC2)c1=O (some centres undefined)	remaining at 2016 h [13]: 88%; CL [10]: 3.5 uL/min/mg protein; Activity [12]: Non-Toxic
15.8 nM	100 nM				CC(C)[C@H](NC(=O)c1ccc2ccccc2c1)C(=O)N1C2CCC(O)(CC2)C1C(=O)N[C@H]1CC(=O)OC1O (some centres undefined)	
		4.5	2 µM (≈ 1.23 µg/mL)	200 nM	CCC(C(=O)N[C@H]1CC(=O)OC1O)n1c(=O)c(NC(=O)c2ncc(Nc3ccc4ccccc4c3)cc2C)cn(C(C)C)c1=O (some centres undefined)	solubility [5]: 49000 µM (≈ 30100 µg/mL); remaining at 2191.5 h [8]: 100%; CL [10]: 2 uL/min/mg protein; CL [9]: 7.7 uL/min/10^6 cells; Activity [12]: Toxic
